Bioassay records as filed in PubChem BioAssay.
Beta apoptosis = blocks beta cell apoptosis; INS-1E cytokine-induced death, ATP luminescence, 48 h; percent of positive-control rescue, neutral wells zero; protection from apoptosis, % (test concentration not listed); 300,000 tested, 0.8% active;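 active = Every replicate reaches about 75%, or at least half do and their mean reaches it too, limit read from the data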;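 note: higher means more ATP so stronger rescue from cytokine killing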
Mdm2 MdmX PPI = inhibitors of human Mdm2/MdmX interaction; O15151+Q00987; SaOS-2 split-luciferase Mdm2/MdmX complementation, luminescence; inhibition, % at 8 µM; 330,000 tested, 3% active; AID 485346;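 active = inhibition of at least 50% at 8 µM in the primary screen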
CSC inhib = cancer stem cell inhibition | 300,000 tested, 1.1% active | inhibition, % at 7.5 µM | cancer stem cell-like cells viability, luminescence; in the data active = inhibition above about 75%; tested in HMLE shEcad cells
SKKanGAS inh = SKKanGAS growth inhibition | AID 1662 | inhibition, % at 7.5 µM | S. pyogenes SKKanGAS, kanamycin growth, BacTiter-Glo, 6 h | 300,000 tested, 1.3% active;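 active = mean replicate score, as percent of positive control median, at least 50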;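 note: strain carries kanamycin resistance gene driven by streptokinase promoter and grows in 40 µg/ml kanamycin; loss of luminescence reflects streptokinase promoter inhibition or plain growth inhibition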
Lmaj promast = inhibitors of Leishmania major promastigote growth. AID 1063. Leishmania major promastigotes, resazurin fluorescence viability. 200,000 tested, 9% active. inhibition, % at 10 µM; in the data active = inhibition above about 50%;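 note: promastigotes grown with compound for 44 hours at 28 °C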
T cruzi inh = T. cruzi replication inhibition. T. cruzi beta-gal in NIH3T3, luminescence, 90 h. inhibition, % (test concentration not listed). 300,000 tested, 1.4% active;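 active = mean inhibition across valid replicates above about 55%, limit read from the data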;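 note: signal also drops with host cell toxicity which is not excluded here; higher percent means less beta-gal luminescence so fewer parasites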
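Test system: β-gal T. cruzi (Tulahuen C4) inside NIH/3T3 cells / Quantity: 5,000 cells/well / Measured by: luminescence from GalScreen with 0.05% NP40, read after 60 min / Medium: DMEM plus 2% FBS / Measure: parasite load inhibition, % / Reagent: Tulahuen C4 trypomastigotes, 5000/well / Schedule: co-culture of at least 90 h after 3 h attachment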
Of the large screens only hits and unclear results are named; the others gave an inactive call. Shown are actives, neighbours in structure and some others; about 9.4% of the full set was active somewhere.

CC(C)c1ccc(NC(=O)C(c2ccccc2)N(Cc2ccco2)C(=O)CC2NC(=O)NC2=O)cc1 (stereo unspecified)	none
CCc1ccccc1Nc1nc(N)nc(CSCC(=O)Nc2ccc(C)c(C)c2)n1	Lmaj promast 85
Cc1cc(C)c2c(SC(C)C)nc(N)nc2n1	none (no result: Lmaj promast)
CCC(C)(C)NC(=O)C(c1ccccc1Cl)N(Cc1cccnc1)C(=O)CCC(=O)Nc1cc(C)on1 (stereo unspecified)	none (no result: Lmaj promast)
COc1ccc(NC(C)=O)c(C)c1	none
O=C(c1ccc(CN2CCOCC2)cc1)N1CCN(Cc2ccccc2)CC1	Lmaj promast 76 (no result: Beta apoptosis)
CCCCCCOC(=O)/C=C/c1c(C)[nH]c(=O)[nH]c1=O	SKKanGAS inh 86, Lmaj promast 94
COc1ccc(Br)cc1/C(C)=N/NC1=NCCN1	Lmaj promast 52.1
CC(C)CCOc1ccc(Cl)cc1CN1CCOCC1	Lmaj promast 89.4
O=c1c2ccccc2oc2ccc(NCCCn3ccnc3)cc12	none (no result: Lmaj promast)
CC(=O)N/C(=C\c1ccc(Br)s1)C(=O)O	none
O=C1[C@H]2[C@@H](c3ccc(Cl)cc3)N3C(=O)N(c4cccc(Cl)c4)C(=O)[C@@]3(Cc3ccccc3)[C@H]2C(=O)N1C1CCCCC1	none (no result: Lmaj promast)
O=C(c1cc(COc2cccc(C(F)(F)F)c2)on1)N1C[C@H]2CC[C@H]1C2	none (no result: Lmaj promast)
O=C(NCc1cccnc1)C(=O)Nc1nc(C23CC4CC(CC(C4)C2)C3)cs1	Beta apoptosis 161 (no result: Lmaj promast)
COC(=O)N/N=C/c1cc(C)n(-c2cccc3ccccc23)c1C	Lmaj promast 67
O=C(C[C@H]1C[C@H](C(=O)N2CCOCC2)[C@@]2(CCC3CCCC3)c3[nH]c4cc(-c5ccco5)ccc4c3CCN2C1=O)NCc1cccc(C(F)(F)F)c1	none (no result: Beta apoptosis, CSC inhib, SKKanGAS inh, Lmaj promast, T cruzi inh)
CC1CCCN(C/C=C/c2ccccc2[N+](=O)[O-])C1 (stereo unspecified)	Lmaj promast 87.9
C/C(=N\NC(=O)CCc1c(C)n[nH]c1C)c1ccc([N+](=O)[O-])cc1	none (no result: Lmaj promast)
CC[C@]12c3[nH]c4ccc(Cl)cc4c3CCN1C(=O)[C@@H](CC(=O)NC(C)(C)C)C[C@@H]2C(=O)N1CCN(C(=O)c2ccco2)CC1	none (no result: Beta apoptosis, CSC inhib, SKKanGAS inh, Lmaj promast, T cruzi inh)
Cc1ccc(S(=O)(=O)/N=C2/NC(=O)/C(=C/c3ccc(Br)o3)S2)cc1	Lmaj promast 51 (no result: Beta apoptosis, CSC inhib)
O=C(CN1CC[n+]2c(-c3cccs3)csc21)c1ccc(-c2ccccc2)cc1	Beta apoptosis 111
CC1CN(C(=O)N[C@@H](Cc2ccccc2)C(=O)O)CC(C)O1 (stereo partly specified)	Lmaj promast 80
Nc1nonc1-n1nnc(C(=O)N/N=C/c2ccc(Cl)cc2Cl)c1CN1CCOCC1	none (no result: CSC inhib, Lmaj promast)
Cc1ccccc1-c1nc(P(=O)(c2ccccc2)c2ccccc2)c(N2CCOCC2)o1	none (no result: Beta apoptosis, Lmaj promast)
O=C(c1ccccc1)N1N=C(c2ccccc2)CC1c1ccccc1O (stereo unspecified)	none
CCc1ccc(NC(=O)C(C)OC(=O)c2ccc(NS(=O)(=O)c3ccc(C)c([N+](=O)[O-])c3)cc2)cc1 (stereo unspecified)	Lmaj promast 64
CCOCCCNS(=O)(=O)c1ccc(NC(=O)CN2C(=O)c3ccccc3C2=O)cc1	none
O=C(NNc1cccc(Cl)n1)Nc1cccc(Cl)c1	Lmaj promast 97
O=C(CNS(=O)(=O)c1cccc2nsnc12)NCCc1ccccc1	none (no result: Lmaj promast)
COc1ccc(N(C(=O)CNC(=O)c2ccco2)C(C(=O)NCC2CCCO2)c2ccc(OC)c(OC)c2)cc1 (stereo unspecified)	none (no result: Lmaj promast)
COc1cc(/C=C2/SC(=S)N(Cc3ccccc3)C2=O)cc(Cl)c1O	CSC inhib 116.8, SKKanGAS inh 73.2 (no result: Mdm2 MdmX PPI, Lmaj promast)
CCCC(C)C(=O)Nc1nc(C)c(-c2csc(Nc3cc(Cl)ccc3C)n2)s1 (stereo unspecified)	Lmaj promast 91
CCn1c(=O)c(C(=O)Nc2ccccc2F)c(O)c2ccccc21	none (no result: Lmaj promast)
Cc1ccc(CNS(=O)(=O)c2ccc3c(c2)n(C)c(=O)c(=O)n3C)cc1	Lmaj promast 99
C/C(=N/OCC(=O)NCCCCCCNC(=O)CO/N=C(/C)c1cccs1)c1cccs1	none (no result: Beta apoptosis)
Cc1cccc(C)c1N(CC(=O)NC1CCCCC1)C(=O)c1csnn1	none (no result: Lmaj promast)
CCN1CCN(c2oc(COc3ccc(-c4ccccc4)cc3)nc2C#N)CC1	T cruzi inh 61
O=C1OC(COc2ccc(Br)cc2)CN1c1ccccc1 (stereo unspecified)	none (no result: Lmaj promast)
Cc1ccc(NC(=O)CCNC(=O)c2ccc(Cl)cc2)cc1C	none (no result: Lmaj promast)
Oc1ccc(-c2cn3cc(C(F)(F)F)ccc3n2)cc1	Lmaj promast 51
COCOc1ccc(C=O)c(OCOC)c1	none (no result: Lmaj promast)
Cc1ccccc1Nc1c(-c2ccccn2)nc2c(C)cccn12	Beta apoptosis 96, SKKanGAS inh 81
Cc1nc(NC(=O)CC(C)C)sc1-c1csc(Nc2ccc(Cl)cc2Cl)n1	CSC inhib 80
Cc1ccc(O)c(CP(=O)(c2ccccc2)c2ccccc2)c1	Lmaj promast 84.5
COC(=O)C(Cc1ccccc1)NS(=O)(=O)c1ccc(F)cc1Br (stereo unspecified)	none (no result: Lmaj promast)
Cc1ccc(OCCOCCNC(C)C)c(Br)c1	Lmaj promast 90.1
Clc1ncc(Cn2cccn2)s1	none
CCN1CCN(c2cc(C)c3cc(NC(=O)Cc4ccccc4OC)ccc3n2)CC1	T cruzi inh 70.6
COc1ccc(C(C)NC(=O)CC23CC4CC(CC(C4)C2)C3)cc1 (stereo unspecified)	none (no result: Lmaj promast)
Cc1ccc(S(=O)(=O)N(CC(=O)Nc2ccc(Cl)c([N+](=O)[O-])c2)C2CCCCC2)cc1	T cruzi inh 59
COc1ccc(/C=C/C(=O)NCc2cccnc2)cc1	none
CCCCCCn1c(N2CCN(c3cccc(Cl)c3)CC2)nc2c1c(=O)[nH]c(=O)n2C	none
CN(C1=C(NC(=O)c2ccccc2)C(=O)c2ccccc2C1=O)C1CCS(=O)(=O)C1 (stereo unspecified)	Beta apoptosis 97, Lmaj promast 99
NC(=O)CCC(=O)N1CCCC(C(=O)c2ccc(C(F)(F)F)cc2)C1 (stereo unspecified)	none (no result: Lmaj promast)
CCN(CC(=O)Nc1ccc(NC(C)=O)cc1)C(=O)/C=C/c1c(C)nn(-c2ccc(F)cc2)c1C	none (no result: Beta apoptosis, Lmaj promast)
Cc1cc(/C=C2\SC(=S)NC2=O)c(C)n1-c1ccc(O)cc1	SKKanGAS inh 100 (no result: Lmaj promast)
CCN(CC)S(=O)(=O)c1cccc(N=NC2=C(O)CCCC2=O)c1	Lmaj promast 61
O=C(NCC(c1cccs1)N1CCOCC1)c1cc([N+](=O)[O-])cc([N+](=O)[O-])c1 (stereo unspecified)	T cruzi inh 73
CCC(C)N(C(=O)COC(=O)c1cc([N+](=O)[O-])ccc1N)C1CCS(=O)(=O)C1 (stereo unspecified)	none (no result: Lmaj promast)
CC(=O)C[C@@H](O)CC(=O)[C@@H]1OC(=O)CCCCCCCc2ccccc21	none (no result: CSC inhib, SKKanGAS inh, Lmaj promast, T cruzi inh)
Cn1c(=O)[nH]c(=O)c2c1nc(SCCN1CCCCC1)n2Cc1ccccc1	Lmaj promast 99
O=C(c1ccc(F)cc1)N1CCN(Cc2ccccc2)CC1	none (no result: Lmaj promast)
O=C(Nc1cnn(Cc2c(Cl)cccc2Cl)c1)C(c1ccccc1)c1ccccc1	T cruzi inh 55
CCN(CC)CCNC(=O)c1cc2c(-c3cccc(OC)c3)nn(C)c2s1	none (no result: Lmaj promast)
O=C(NCc1ccco1)C1CCN(C(=O)c2cc3sccc3n2Cc2ccc(Cl)cc2)CC1	Lmaj promast 65
COc1ccc(C(=O)NC(=S)Nc2ccccc2N2CCCCC2)cc1[N+](=O)[O-]	CSC inhib 101, Lmaj promast 99
